Measured values as given in ChEMBL document CHEMBL1250451, “Mechanistic insights into a Ca2+-dependent family of alpha-mannosidases in a human gut symbiont” (Nat Chem Biol, 2010).

What was measured:
Format in all cases: protein assay
[1] = target: T1, Alpha-1,2-mannosidase (BT_2199) (Bacteroides thetaiotaomicron, UniProt Q8A5N9); assay: Inhibition of Bacteroides thetaiotaomicron GH92 alpha-mannosidase 2199 assessed as reduction of mannose release using 4NP-mannopyranoside substrate
T1 sequence (Q8A5N9 whole entry): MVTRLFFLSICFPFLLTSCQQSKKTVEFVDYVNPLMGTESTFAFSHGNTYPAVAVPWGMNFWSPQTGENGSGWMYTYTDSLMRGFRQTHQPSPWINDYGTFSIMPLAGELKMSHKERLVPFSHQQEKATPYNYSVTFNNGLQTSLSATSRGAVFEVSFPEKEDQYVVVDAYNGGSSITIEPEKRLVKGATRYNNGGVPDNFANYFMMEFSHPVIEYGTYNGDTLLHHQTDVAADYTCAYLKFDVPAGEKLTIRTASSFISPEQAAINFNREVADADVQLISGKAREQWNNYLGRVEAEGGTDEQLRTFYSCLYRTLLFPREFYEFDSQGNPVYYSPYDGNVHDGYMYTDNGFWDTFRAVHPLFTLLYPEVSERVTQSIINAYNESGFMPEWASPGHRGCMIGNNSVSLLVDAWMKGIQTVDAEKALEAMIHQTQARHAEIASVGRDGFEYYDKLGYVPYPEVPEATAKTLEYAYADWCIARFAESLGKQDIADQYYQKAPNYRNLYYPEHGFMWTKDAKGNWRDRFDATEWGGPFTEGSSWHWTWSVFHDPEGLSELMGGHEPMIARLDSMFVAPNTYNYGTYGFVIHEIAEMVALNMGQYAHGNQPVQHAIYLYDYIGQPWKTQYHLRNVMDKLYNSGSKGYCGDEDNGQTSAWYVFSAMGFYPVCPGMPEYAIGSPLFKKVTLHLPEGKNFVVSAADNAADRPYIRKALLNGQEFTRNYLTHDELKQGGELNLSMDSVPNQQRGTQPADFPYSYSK
Summary of the method: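 Recombinant enzymes expressed in E. coli. Bt3990 was purified by IMAC, anion exchange and size exclusion; Bt2199 by IMAC only. Ki was measured with at least five inhibitor concentrations at a substrate concentration ≪ Km for each enzyme. Ki was taken as the x-axis intercept of a plot of […] against inhibitor concentration.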

[2] = substrate: O=[N+]([O-])c1ccc(O[C@H]2O[C@H](CO)[C@@H](O)[C@H](O)[C@@H]2O)cc1; assay: Ratio of Kcat to Km for Bacteroides thetaiotaomicron GH92 alpha-mannosidase GH92 alpha-mannosidase 1769 assessed as mannose release after 16 hrs by HPLC
[3] = substrate: O=[N+]([O-])c1ccc(O[C@H]2O[C@H](CO)[C@@H](O)[C@H](O)[C@@H]2O)cc1; assay: Activity of Bacteroides thetaiotaomicron GH92 alpha-mannosidase GH92 alpha-mannosidase 1769 assessed as mannose release after 16 hrs by HPLC
[4] = substrate: O=[N+]([O-])c1ccc(O[C@H]2O[C@H](CO)[C@@H](O)[C@H](O)[C@@H]2O)cc1; assay: Activity of Bacteroides thetaiotaomicron GH92 alpha-mannosidase GH92 alpha-mannosidase 3527 assessed as mannose release after 16 hrs by HPLC
[5] = substrate: O=[N+]([O-])c1ccc(O[C@H]2O[C@H](CO)[C@@H](O)[C@H](O)[C@@H]2O)cc1; assay: Ratio of Kcat to Km for Bacteroides thetaiotaomicron GH92 alpha-mannosidase GH92 alpha-mannosidase 3527 assessed as mannose release after 16 hrs by HPLC
[6] = substrate: O=[N+]([O-])c1ccc(O[C@H]2O[C@H](CO)[C@@H](O)[C@H](O)[C@@H]2O)cc1; assay: Activity of Bacteroides thetaiotaomicron GH92 alpha-mannosidase GH92 alpha-mannosidase 2629 assessed as mannose release after 16 hrs by HPLC
[7] = substrate: O=[N+]([O-])c1ccc(O[C@H]2O[C@H](CO)[C@@H](O)[C@H](O)[C@@H]2O)cc1; assay: Ratio of Kcat to Km for Bacteroides thetaiotaomicron GH92 alpha-mannosidase GH92 alpha-mannosidase 2629 assessed as mannose release after 16 hrs by HPLC
[8] = substrate: O=[N+]([O-])c1ccc(O[C@H]2O[C@H](CO)[C@@H](O)[C@H](O)[C@@H]2O)cc1; assay: Activity of Bacteroides thetaiotaomicron GH92 alpha-mannosidase GH92 alpha-mannosidase 2111 assessed as mannose release after 16 hrs by HPLC
[9] = substrate: O=[N+]([O-])c1ccc(O[C@H]2O[C@H](CO)[C@@H](O)[C@H](O)[C@@H]2O)cc1; assay: Ratio of Kcat to Km for Bacteroides thetaiotaomicron GH92 alpha-mannosidase GH92 alpha-mannosidase 2111 assessed as mannose release after 16 hrs by HPLC
[10] = substrate: O=[N+]([O-])c1ccc(O[C@H]2O[C@H](CO)[C@@H](O)[C@H](O)[C@@H]2O)cc1; assay: Ratio of Kcat to Km for Bacteroides thetaiotaomicron GH92 alpha-mannosidase GH92 alpha-mannosidase 3773 assessed as mannose release after 16 hrs by HPLC
[11] = substrate: O=[N+]([O-])c1ccc(O[C@H]2O[C@H](CO)[C@@H](O)[C@H](O)[C@@H]2O)cc1; assay: Activity of Bacteroides thetaiotaomicron GH92 alpha-mannosidase GH92 alpha-mannosidase 3773 assessed as mannose release after 16 hrs by HPLC

O=C1N[C@@H]2[C@@H](O)[C@@H](O)[C@H](O)[C@@H](CO)N2C1=O [KIFUNENSINE]
Ki [1]: 230 µM

B1: Alpha-1,2-mannosidase (BT_1769) (Bacteroides thetaiotaomicron), Q8A6V7 (protein)
chain: MKLTHILASAAIISTLSACNGSLQTADRTPVDYVNPYIGNISHLLVPTFPTIQLPNSMLRVYPERADYTSELLKGLPLIVTNHRERSAFNFSPYQGEKLRPVITYNYDNEHITPYSFDVELDDNRMKAEYALSHQSAIYRITYEADKPAYLIVNSRNGSIHANENFISGRQQLNDNTNVYVYIEAQEKPISAGILENGTIETSKDNAEGANACAAWRFADGTTTVNLRYGISFISEEQAEKNLHRELKDYNIKALAEAGRQIWNETLGRIQVEGGTEDDKTVFYSSFYRTFERPICMSEGGRYFSAFDGKVHEDNGTPFYTDDWIWDTYRAAHPLRTLIDQQKEEDIIASYLRMAEQMGNMWMPTFPEVTGDTRRMNSNHAVATVADALAKGLKVDTAKAYEACRKGIEEKTLAPWSGAPAGWLDNFYRENGYIPALRVDEPENDPNVHPFEKRQPVAVTLGTSYDQWCLSRIAQALNKKEEAEYYLKCSYNYRNLYNKETAFFHPKDKEGQWIEPFDYRFPGGMGAREYYGENNGWVYRWDVPHNVADLISLMGGNEQFIANLDRTFTEPLGRSKYAFYAKLPDHTGNVGQFSMANEPSLHVPYLYNYAGQPWKTQKRIRQMLKTWFRNDLMGIPGDEDGGGMTSFVVFSSLGFYPVTPGLPAYTIGSPLFTDAKIRLSNGAVFEIEAKNASTDNKYIQSATLNGKEWNKSWFSHDDLMSGGKLVLVMGNKPNKTWASGAEDVPPSLEIK
kcat/Km [2]: Not Active | Km [3]: Not Active | kcat [3]: Not Active

B2: Alpha-1,2-mannosidase (BT_3527) (Bacteroides thetaiotaomicron), Q8A1Y1 (protein)
chain: MKKLALLAFTLFSAWNMDAKTITGPVDYVSPLVGTQSKHALSTGNTYPAIALPWGMNFWVPQTGKMGDGWAYTYDADKIRGFKQTHQPSPWINDYGQFSIMPITGKAVFDQDQRASWFSHKAETATPYYYKVYLADHDVVTEIAPTERAAAFRFTFPENDHSYVVVDAFDNGSFVKVIPSENKIIGYTTKNSGGVPANFKNYFVLEFDKPFTYTAAVANGNIDTNKLEANDKHAGALIGFKTRKGEQVNVRVASSFISPEQAELNLKELGKDNIDQIAAKGRKVWNDVLGRIEVEDDDIDHLRTFYSCLYRSVLFPRSFYEIDAKGDIVHYSPYNGEVLPGYMFTDTGFWDTFRCLFPFLNLMYPSMNMKMQEGLVNTYKESGFLPEWASPGHRGCMVGNNSASVVADAYLKGLKGYDIETLWEAVKHGANAVHPQVSSTGRLGYDYYNKLGYVPYNVGINENAARTLEYAYNDWCIYQLGKALNKPKKEIEIFAKRAMNYKNLYDPEHKLMRGKNEDGKFQSPFNPLKWGDAFTEGNSWHYTWSVFHDPQGLIDLMGGKDGFNQMMDSVFILPPVFDDSYYGGVIHEIREMQIMNMGNYAHGNQPIQHMLYMYNYSGQPWKAQHWIREVMDKLYTPAPDGYCGDEDNGQTSAWYVFSAMGFYPVCPGTDEYILGTPYFKQMKLHLENGKTVTISAPNNGDDKRYISSMTLNGKDHTKNYVTHEDLMNGASITFKMDSKPNEQRGTKETDFPYSFSNEFKKKK
Km [4]: Not Active | kcat [4]: Not Active | kcat/Km [5]: Not Active

B3: Alpha-1,2-mannosidase (BT_2629) (Bacteroides thetaiotaomicron), Q8A4H0 (protein)
chain: MKTHFSFKHLLFLGGAVLYSLQSSAVKNPVDYVSTLIGTQSKFELSTGNTYPATALPWGMNFWTPQTGKMGDGWAYTYDADKIRGFKQTHQPSPWMNDYGQFAIMPITGGLVFDQDRRASWFSHKAEVAKPYYYKVYLADHDVTTELAPTERAVMFRFTYPETKNAYVIVDAFDKGSYVKVIPEENKIIGYSTKNSGGVPENFKNYFVIQFDKPFTFVSTVFENNILPNETEAKGNHTGAVIGFATKKGEIVHARVASSFISPEQAELNLKELGKNSFDQLVANGREIWNREMSKIEIEDDNIDNLRTFYSCLYRSMLFPRSFYEIDAKGQVMHYSPYNGEVRPGYMFTDTGFWDTFRCLFPFLNLMYPSMNQKMQEGLVNTYKESGFLPEWASPGHRDCMVGNNSASVVADAYIKGLRGYDIETLWEALKHGANAHLRGTASGRLGYESYNQLGYVANNIGIGQNVARTLEYAYNDWAIYTLGKKLGKPENEIDIYKKHALNYKNVYHPERKLMVGKDNKGVFNPNFDAVDWSGEFCEGNSWHWSFCVFHDPQGLINLMGGKKEFNAMMDSVFVISGKLGMESRGMIHEMREMQVMNMGQYAHGNQPIQHMVYLYNYSSEPWKAQYWIREIMNKLYTAGPDGYCGDEDNGQTSAWYVFSALGFYPVCPGTDEYIIGTPLFKSAKLHLENGKTITIKADNNQLDNRYIKEMKVNGKSQTRNFLTHDQLIKGANIQFQMSPVPNKQRGTTEKDVPYSLSFE
Km [6]: Not Active | kcat [6]: Not Active | kcat/Km [7]: Not Active

B4: Alpha-1,2-mannosidase (BT_2111) (Bacteroides thetaiotaomicron), Q8A5X5 (protein)
chain: MKRIPLSLFTFLFLLSGLCAAPTKTVWQIGEKNHSASELALSPDKYKEFLANDFGWEDRFYIIGLSSPQKDFPYVLPGPADHWGGTSYTAGIRTHVLNILFGMKEVPETDSWKLIIDLLDTHHELPALFKITINGKSWKYALPKGSGKSIDGDYSQIKPHTIEIPLNSGVIRKGSNSIALTSLEGSWILFDDIRLMGPDNAELNEVNKSVYLRDVKAADFQTTSPVAQPLLVDIEHLSGHPLLEVKVDGKKILEQRLEKGRYILEAPMPVVKSPKTSHYIISADGAILDKGMIRRAPHNTITLADYIDTRMGTAHSRWMIAPGTWMPFSMVKLSPDNQDSGWQSGYDPSFESIGTFSHIHEWTMAGLGIMPANGPLKTEIGSQSSLVKDANSYRSAIDKTSEETKVGYYKVDLTDYQIKAELTATSRCGFQRYTYPQDKDARVMIDLKIPSEYDYQIVEGSVKQTGARRIEGFSKQLSKNVWSADADQNYTIYFVIEFNKDIKKFGGWHDHTLWETDTMTAHYPQRFGCYAEFDTTDHPEVMVRSGISYVDMAGASNNLSNEITEPFGWNFEAVHKHQSDSWNNILNRVRIYSNDYREKVRFYTNLYRAFCRNTFSDADRRWVDAAGNIQKLDDPDAVALGCDAFWNTFWNLNQVWNLIAPEWSSRWVKSQLAMYDANGWLAKGPSGMKYIPVMVGEHEIPLLVSTYQMGIRNYDAEKMFRAIVKMQTTPAQRVANGFAGNRDLETYLQHQYVPADKGRFSNTLEYSYDDWTVSQLAKALGKEEYYRTFSNRGNWWKNAINPATGYAQMRYSNGEWEKNFDPFKSGANHHYVEGNAWQLTFFVPQNVPALTEIIGKELFIDRLSWGFKASEPWRYNAPGDQYWDFPVVQGNQQSMHFAFLFNWAGQPWQTQRWSRSIIDRYYGFDTSNAYLGDEDQGQMSAWFVMAALGLFQTDGGCNAEPVYELGSPLFEKIKIDLGKHFGRGKQFIIKASNTSRENKYIQSAKLNGKKLNSFKFPAKELLKGGTLELEMGDRPNKNWGIK
Km [8]: Not Active | kcat [8]: Not Active | kcat/Km [9]: Not Active

B5: Alpha-1,2-mannosidase, putative (BT_3773) (Bacteroides thetaiotaomicron), Q8A193 (protein)
chain: MNAFKLLMAASCFLGLATSGVAKQDYSKSEGLLQYVDPYIGSGFHGHVFVGTSVPYGMVQLGPNNIHKGWDWCSGYHYSDSILIGFSHTHLSGTGCTDLGDILIMPLNEIRTPRGNQDDIRDGYASKYSHDNEIARPEYYSLILDRYNIKAELTATDRVGFHRYTYPEGKPVSILIDLREGNGSNAYDSYIRKVDDYTVEGYRYVRGWSPSRKVYFVLKSDQKIEKFTAYDDNTPKLWDQLKVESVKSVLTFGNVKEVKIKVAISSVSCDNAAMNLQAELSHWDFDKVVKMSSDRWNKQLDKMTVESDDEAAKRVFYTAHYHTMIAPTLYCDVNGEYRGMNDMIYTDPKKANYTTLSLWDTYRALNPLMTIIQPEMVDNVINSMLSIYRQQDKLPIWPLMSGETNCMPGYSSVPVIADAYLKGFTGFDAEEALTAMKATATYEGQNGVPYVMAKGYIPADKIHEATSIAMEYAVDDWGIAAMAQKMGKTADYETFSKRAHYYKNYFDSSIHFIRPKLEDGSWRTPYDPARSIHGVGDFCEGNGWQYTFFAPQDPYGLISLFGGDKPFTSKLDSFFTNNDSMGEGASSDITGLIGQYAHGNEPSHHIAYLYTYAGEQWKTAEKVRFIMSDFYTDQPDGIIGNEDCGQMSAWYLLSAMGFYQVNPSDGVFAFGSPRFKKIEVKVRGGKVFTVEAPNNSKDNIYIQKVYLNGKPYHKSYITYDDIINGSTLKFEMGKKPAKNFGKASANRPIVLNK
kcat/Km [10]: Not Active | Km [11]: Not Active | kcat [11]: Not Active
